From PubChem BioAssay
Active and inactive are the calls of the source.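 The calls were made as follows, unless noted: active = viability at or below 30% in both replicate assays; inconclusive = viability at or below 30% in just one of the two assays; inactive = the rest.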 Square brackets hold non-standard residues; d marks the D form. Peptide text beside a SMILES is read from it. * marks the point of attachment. ξ: configuration not given here. Boc = CC(C)(C)OC(=O)*; ξV = CC(C)C(N)C(=O)O

Experiments:
[1] = reducers of endogenous Her2 protein level, primary screen, SKBR3 breast tumor cells, AlphaScreen, ATP viability (AID 461;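 active = Her2 level under about 52% in both replicate screens, with viability over 70% of control, limit read from the data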;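 as to Her2 level: lower value means less Her2 protein in the cells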;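 as to viability: percent of carrier control wells set as 100% viability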); conditions: 18-24 h, measured here: SKBR3 viability, ATP luminescence, at 10 µM
[2] = biological target: Receptor tyrosine-protein kinase erbB-2 (Homo sapiens) (UniProt P04626); experiment: as above; conditions: 18-24 h, at 10 µM, stronger effect = lower value
[3] = SK-BR-3 cell growth inhibitors, pilot screen, 24 h, human (AID 572;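 active = viability at or below 10% of carrier control in both of two separate runs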;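 also: compound exposure lasted between 18 and 24 h rather than exactly 24 h; 100% = carrier-treated control wells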); conditions: SK-BR-3 viability, CellTiter-Glo luminescence, at 10 µM, stronger effect = lower value
[4] = HUVEC growth inhibition – cell-based, human, primary screen (AID 575); conditions: HUVEC proliferation, CellTiter-Glo luminescence, 72 h; at 10 µM; stronger effect = lower value;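 also: 100% = median of untreated cell wells with 0.1% DMSO on each plate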
How it was run: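 Material: primary human umbilical vein endothelial cells / Schedule: 72 h exposure, 37 °C, 5% CO2, 30 min RT equilibration / Signal: ATP-based CellTiter-Glo luminescent read / Read-out basis: percent of median DMSO-control luminescence / Control set: 32 DMSO-only cell-control wells (high), 32 MePR drug-control wells (low) per plate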

[5] = growth inhibitors of H69AR lung tumor, primary screen, human, duplicate replicates (AID 580;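 active = viability at or under a set limit in both replicates, limit being median viability minus 3 SD, cut at about 48% in these data, passing the limit was not always enough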;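 also: 100% = mean luminescence of untreated wells and 0% = no signal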); conditions: H69AR lung tumor cells viability, ATP luminescence, 72 h; at 10 µM; stronger effect = lower value
[6] = reversal of MRP1-mediated doxorubicin resistance, pilot screen, H69AR cells, doxorubicin co-treatment (AID 601;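 active = viability loss from added drug above about 55%, and viability with drug at most 40%, in both replicates, limit read from the data, passing the limit was not always enough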); conditions: CellTiter-Glo, 72 h, at 10 µM; for differential viability (reversal): stronger effect = higher value
[7] = 384-well plate pilot, post-Golgi transport modulator project, inhibition of yeast transport mutant growth (AID 636; in the data active = inhibition above about 31%); conditions: absorbance 615 nm, about 18 h, stronger effect = higher value
[8] = growth suppression of yeast trafficking mutant, preliminary HTS, modulators of trafficking downstream of Golgi apparatus project, 1536-format plate, OD 615 nm (AID 637; in the data active = inhibition above about 30%); conditions: yeast transport mutant growth, absorbance 615 nm, 18 h; stronger effect = higher value
[9] = H69AR cells + 2 uM doxorubicin, measured here: viability with 2 uM doxorubicin, stronger effect = lower value
[10] = H69AR cells, compound alone cytotoxicity

Chain of Receptor tyrosine-protein kinase erbB-2 (Homo sapiens) (P04626 whole entry, looked up): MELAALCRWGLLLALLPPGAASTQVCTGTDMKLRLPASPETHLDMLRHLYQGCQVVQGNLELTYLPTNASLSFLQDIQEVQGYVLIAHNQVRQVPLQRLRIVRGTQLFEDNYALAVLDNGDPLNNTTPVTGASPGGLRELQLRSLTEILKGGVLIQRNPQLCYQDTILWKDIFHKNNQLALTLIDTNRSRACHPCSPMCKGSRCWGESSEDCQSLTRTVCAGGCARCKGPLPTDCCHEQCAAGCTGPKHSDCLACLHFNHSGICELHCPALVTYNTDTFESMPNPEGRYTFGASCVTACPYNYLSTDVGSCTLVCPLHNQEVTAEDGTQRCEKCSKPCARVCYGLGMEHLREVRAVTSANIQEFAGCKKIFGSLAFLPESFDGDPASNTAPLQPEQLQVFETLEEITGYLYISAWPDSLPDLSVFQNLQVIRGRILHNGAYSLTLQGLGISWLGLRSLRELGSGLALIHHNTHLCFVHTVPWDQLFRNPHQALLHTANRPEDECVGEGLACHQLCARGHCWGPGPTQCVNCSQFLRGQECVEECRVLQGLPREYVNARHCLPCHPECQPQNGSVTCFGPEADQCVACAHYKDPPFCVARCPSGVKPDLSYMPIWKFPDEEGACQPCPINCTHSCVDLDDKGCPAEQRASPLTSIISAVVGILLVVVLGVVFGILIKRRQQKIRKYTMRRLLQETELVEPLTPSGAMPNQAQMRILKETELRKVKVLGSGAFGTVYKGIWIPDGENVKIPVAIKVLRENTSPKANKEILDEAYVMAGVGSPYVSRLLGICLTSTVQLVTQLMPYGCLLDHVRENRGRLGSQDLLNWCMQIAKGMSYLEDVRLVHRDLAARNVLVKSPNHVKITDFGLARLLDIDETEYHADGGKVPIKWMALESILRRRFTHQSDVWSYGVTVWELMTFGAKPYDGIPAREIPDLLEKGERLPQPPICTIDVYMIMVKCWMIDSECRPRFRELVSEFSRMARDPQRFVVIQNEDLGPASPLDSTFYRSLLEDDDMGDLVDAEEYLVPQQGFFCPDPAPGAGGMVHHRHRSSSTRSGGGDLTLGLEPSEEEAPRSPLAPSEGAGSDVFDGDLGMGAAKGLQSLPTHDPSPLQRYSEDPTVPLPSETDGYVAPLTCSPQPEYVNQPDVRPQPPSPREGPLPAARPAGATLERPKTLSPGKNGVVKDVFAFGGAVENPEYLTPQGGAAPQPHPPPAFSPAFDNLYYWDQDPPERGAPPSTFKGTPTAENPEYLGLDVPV

| Structure (SMILES) | viability [1] [%] | Her2 level [2] | viability [3] | viability [4] | viability [5] | differential viability (reversal) ([6]; H69AR cells + 2 uM doxorubicin) | viability [6, 9] [%] | viability [6, 10] [%] | inhibition [7] | inhibition [8] |
| --- | --- | --- | --- | --- | --- | --- | --- | --- | --- | --- |
| O=S(=O)(NCc1ccco1)c1cccc2cccnc12 | 105 | 93.5% (inactive) | 105% (inactive) | 89.7% (inactive) | 79% (inactive) | -9.52% (inactive) | 88.5 | 79 | -1.18% (inactive) | -1.45% (inactive) |
| CC(=O)NC(C(=O)NCC(N)=O)C(C)C (stereo not drawn) (Ac-[ξV]-Gly-NH2) | 90 | 104% (inactive) | 90% (inactive) | 100% (inactive) | 93.9% (inactive) | -1.82% (inactive) | 95.7 | 93.9 | -5.58% (inactive) | -9.05% (inactive) |
| OC(CCN1CCCCC1)(c1ccccc1)C1CCCCC1 (stereo not drawn) | 69.5 | 99.5% (inactive) | 69.5% (inactive) | 84.9% (inactive) | 92.2% (inactive) | -0.69% (inactive) | 92.9 | 92.2 |  |  |
| COc1ccc(CCn2c(C)cc(C(=O)CSc3nnnn3C)c2C)cc1 | 99.5 | 144% (inactive) | 99.5% (inactive) | 81.7% (inactive) | 101% (inactive) | -3.11% (inactive) | 104 | 101 | -0.13% (inactive) | -1.83% (inactive) |
| COc1ccc(CN(CCN(C)C)c2ccccn2)cc1 | 91 | 104% (inactive) | 91% (inactive) | 97.4% (inactive) | 93.9% (inactive) | 19.5% (inactive) | 74.4 | 93.9 |  |  |
| Cc1cn([C@H]2C[C@H](N=[N+]=[N-])[C@@H](CO)O2)c(=O)[nH]c1=O | 91.5 | 90% (inactive) | 91.5% (inactive) | 104% (inactive) | 96.5% (inactive) | 4.1% (inactive) | 92.4 | 96.5 |  |  |
| CC(C)(C)NC[C@H](O)COc1nsnc1N1CCOCC1 | 112 | 110% (inactive) | 112% (inactive) | 99.8% (inactive) | 106% (inactive) | 2.23% (inactive) | 104 | 106 |  |  |
| Cc1onc(-c2ccccc2)c1C(=O)N[C@@H]1C(=O)N2[C@@H]1SC(C)(C)[C@@H]2C(=O)O | 108 | 100% (inactive) | 108% (inactive) | 91.1% (inactive) | 101% (inactive) | 0% (inactive) | 101 | 101 |  |  |
| CN1CCN2c3ccccc3Cc3ccccc3C2C1 (stereo not drawn) | 82.5 | 117% (inactive) | 82.5% (inactive) | 73.4% (inactive) | 90.2% (inactive) | 1.02% (inactive) | 89.1 | 90.2 |  |  |
| NC(=O)c1ccccc1NC(=O)CN1CCOCC1 | 106 | 87% (inactive) | 106% (inactive) | 104% (inactive) | 88.1% (inactive) | 6.19% (inactive) | 81.9 | 88.1 | -1.87% (inactive) | 0.32% (inactive) |
| CCOC(=O)CSc1nnc(CCc2nc3ccccc3[nH]2)n1C | 118 | 112% (inactive) | 118% (inactive) | 87.5% (inactive) | 102% (inactive) | 1.34% (inactive) | 101 | 102 | -4.93% (inactive) | -7.78% (inactive) |
| CCn1c(C(=O)OC)cc2c1ccn2-c1ccc(F)cc1 | 91 | 80.5% (inactive) | 91% (inactive) | 86.1% (inactive) | 83% (inactive) | 7.09% (inactive) | 75.9 | 83 | -5.13% (inactive) | -1.82% (inactive) |
| COCCNC(=O)CN1CCN(C(c2ccccc2)c2ccccc2)CC1 | 86 | 117% (inactive) | 86% (inactive) | 84.3% (inactive) | 93.1% (inactive) | 0.91% (inactive) | 92.2 | 93.1 | -0.39% (inactive) | -5.08% (inactive) |
| COc1ccccc1-c1nc(C#N)c(N2CCN(c3ccccc3)CC2)o1 | 104 | 79.5% (inactive) | 104% (inactive) | 70.4% (inactive) | 89.8% (inactive) | 10.2% (inactive) | 79.6 | 89.8 | -3.68% (inactive) | 3.65% (inactive) |
| N#Cc1ccccc1NC(=O)CSc1nnc(-c2ccccc2)n1-c1ccccc1 | 81.5 | 83% (inactive) | 81.5% (inactive) | 102% (inactive) | 30.3% (active) | -63.4% (inactive) | 93.8 | 30.3 | 1.49% (inactive) | -0.32% (inactive) |
| CC(C)(C)C(=O)Cn1c[n+](N)cn1 | 103 | 86% (inactive) | 103% (inactive) | 86.1% (inactive) | 96.9% (inactive) | 4.54% (inactive) | 92.4 | 96.9 | -4.67% (inactive) | 0.49% (inactive) |
| CCOC(=O)c1c(C)oc2ccc(O)c(CN3CCCCC3)c12 | 87.5 | 79.5% (inactive) | 87.5% (inactive) | 90.2% (inactive) | 86.9% (inactive) | -3.83% (inactive) | 90.7 | 86.9 | -1.84% (inactive) | 2.22% (inactive) |
| CCOC(=O)CSc1nnc(-c2ccc(S(=O)(=O)N3CCOCC3)cc2)n1-c1ccccc1 | 93 | 83.5% (inactive) | 93% (inactive) | 94.4% (inactive) | 105% (inactive) | 17.4% (inactive) | 87.7 | 105 | -1.97% (inactive) | 1.43% (inactive) |
| CCCCCc1c(C)nc(N2CCc3ccccc32)[nH]c1=O | 92.5 | 90% (inactive) | 92.5% (inactive) | 57.4% (inactive) | 94.6% (inactive) | -0.605% (inactive) | 95.2 | 94.6 | -0.68% (inactive) | 3.17% (inactive) |
| O=C(CSc1nnnn1-c1ccc(Cl)cc1)NC(=O)Nc1ccc2c(c1)OCCO2 | 104 | 101% (inactive) | 104% (inactive) | 66.9% (inactive) | 75.5% (inactive) | 0.67% (inactive) | 74.8 | 75.5 | -6% (inactive) | 3.02% (inactive) |
| CC(C)(C)OC(=O)N1CCCC1C(=O)NC(Cc1ccccc1)C(=O)O (stereo not drawn) (Boc-Pro-Phe-OH; configuration not given here) | 116 | 102% (inactive) | 116% (inactive) | 96.1% (inactive) | 104% (inactive) | 8.93% (inactive) | 95.2 | 104 | -4.59% (inactive) | 0.48% (inactive) |
| c1ccc(OCCCn2nnc(-c3cccnc3)n2)cc1 | 110 | 87.5% (inactive) | 110% (inactive) | 103% (inactive) | 108% (inactive) | 10.3% (inactive) | 97.3 | 108 | -3.68% (inactive) | -5.83% (inactive) |
| CCC(C)(C)NC(=O)C(OC(=O)c1ccco1)c1ccccc1OC (stereo not drawn) | 99 | 93% (inactive) | 99% (inactive) | 91.4% (inactive) | 106% (inactive) | 18.8% (inactive) | 87.2 | 106 | -3.65% (inactive) | -5% (inactive) |
| CCOc1ccccc1-c1nc(-c2ccc(NC(=O)Cc3ccccc3OC)cc2)no1 | 90.5 | 114% (inactive) | 90.5% (inactive) | 75.3% (inactive) | 88.6% (inactive) | 5.33% (inactive) | 83.3 | 88.6 | 0.93% (inactive) | -5.81% (inactive) |
| COc1ccccc1N1CCN(C(=O)CCNS(=O)(=O)c2ccc3c(c2)CCC(=O)N3)CC1 | 89 | 81.5% (inactive) | 89% (inactive) | 106% (inactive) | 89.8% (inactive) | -0.605% (inactive) | 90.4 | 89.8 | -4.53% (inactive) | 2.62% (inactive) |
| c1ccc2c(c1)CNC1(CCCCC1)C2 | 103 | 94.5% (inactive) | 103% (inactive) | 103% (inactive) | 102% (inactive) | 12.9% (inactive) | 88.6 | 102 | -8.63% (inactive) | 1.27% (inactive) |
